Measured values from different studies.
Protocols differ between the studies behind these lines.

| SMILES | assay | test system | setting | endpoint | value |
| --- | --- | --- | --- | --- | --- |
| CNCCNC(=O)c1cc(C(C)C)nc2c1cnn2C(C)C | metabolic stability | mouse, liver microsomes | – | scaled CLint | 694 mL/min/kg |
| Cc1cc(S(=O)(=O)NC2CC(N3CCN(CC4CCN(c5cccc6c5n(C)c(=O)n6C5CCC(=O)NC5=O)CC4)C4(CC4)C3)C2)ccc1Nc1ncc(C(F)(F)F)c(N2CCC[C@](C)(O)C2)n1 (some centres unmarked) | – | rat, plasma | intravenous, 2 mg/kg | Vd | 82 L/kg |
| O=c1c2c([nH]c3ccc(F)c(Oc4ccc(OC(F)(F)F)cc4)c13)CCCC2 | metabolic stability | mouse, liver microsomes | 1 µM, pH 7.4 | microsomal CLint | 49 µL/min/mg |
| CC(C)c1cc(C(=O)NCCN2CCCC2)c2cnn(C(C)C)c2n1 | metabolic stability | mouse, liver microsomes | – | scaled CLint | 195 mL/min/kg |
| C[C@H]1Oc2cc(cnc2N)-c2c(nn(C)c2C#N)CN(C)C(=O)c2ccc(F)cc21 | – | male Sprague-Dawley rat, plasma | oral, 10 mg/kg, single dose | Vd/F | 37 L/kg |
| CN(C)CCOc1ccc2c(=O)c3c([nH]c2c1)CCCC3 | metabolic stability | mouse, liver microsomes | 1 µM, pH 7.4 | microsomal CLint | 40.4 µL/min/mg |
| CC(C)n1ncc2c(C(=O)NCC(C)(C)N(C)C)cc(C3CC3)nc21 | metabolic stability | mouse, liver microsomes | – | scaled CLint | 120 mL/min/kg |
| O=c1c2c([nH]c3ccc(Oc4ccc(OC(F)(F)F)cc4)cc13)CCCC2 | metabolic stability | mouse, liver microsomes | 1 µM, pH 7.4 | microsomal CLint | 39 µL/min/mg |
| CC(C)n1ncc2c(C(=O)NC(C)(C)CN)cc(C3CC3)nc21 | metabolic stability | mouse, liver microsomes | – | scaled CLint | 75.6 mL/min/kg |
| CNS(=O)(=O)c1ccc(Nc2ncc(C(F)(F)F)c(N3CCC(C)(O)CC3)n2)c(C)c1 | – | rat, plasma | intravenous, 2 mg/kg | Vd | 3 L/kg |
| CC1(C)NC(=O)N(c2ccc(F)c(F)c2)C1=O | metabolic stability | mouse, liver microsomes | – | microsomal CLint | 7 µL/min/mg |
| Cc1cc(S(=O)(=O)NC2CC(N3CCN(CC4CCN(c5ccc(NC6CCC(=O)NC6=O)cc5C)CC4)CC3)C2)ccc1Nc1ncc(C(F)(F)F)c(N2CCC[C@](C)(O)C2)n1 (some centres unmarked) | – | rat, plasma | intravenous, 2 mg/kg | Vd | 9 L/kg |
| CCCCN(CCCC)CCCOc1ccc2c(=O)c3c([nH]c2c1)CCCC3 | metabolic stability | mouse, liver microsomes | 1 µM, pH 7.4 | microsomal CLint | 36.2 µL/min/mg |
| O=C1NC(CF)(CF)C(=O)N1c1ccc(F)c(C(F)(F)F)c1 | metabolic stability | mouse, liver microsomes | – | microsomal CLint | < 7 µL/min/mg |
